# Test results published in ChEMBL document CHEMBL5252539, “In vitro biological evaluation of new antimycobacterial salicylanilide-tuftsin conjugates” (Eur J Med Chem, 2017).
# Calls of active or inactive are those of the source. No cut-off for these calls is given here. *1 amine or outer side, *2 acyl side, *3 side chain or, on linkers, in order; H or OH if unused. Where a SMILES comes first, the peptide text is derived from it. [ ]: non-standard residue; d: D form. The star is where a group is joined. X1 = C/C(=N\OCC(=O)[*:2])c1ccc(N[*:1])cc1; Benzoyl(5-Br-2-OH) = O=C(c1cc(Br)ccc1O)*
# Columns and labels:
# [1] = system: Mycobacterium tuberculosis; test: Antimycobacterial activity against isoniazid and rifampicin resistant Mycobacterium tuberculosis A8 ATCC 35822 assessed as reduction in bacterial growth after 28 days by serial dilution method; format: functional; conditions: A8 ATCC 35822, 672 h, time 28 day
# Summary of the method: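 Broth MIC in Sula semisynthetic medium, pH 6.5; 4-week incubation, with 21-day values […] where indicated. Drug-free inoculated bacteria served as growth control. MIC also expressed as drug content (µg/mL) = MIC (µM) × average SAL molar mass × number of SAL per conjugate / 1000.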
# [2] = system: Mycobacterium tuberculosis; test: Antimycobacterial activity against isoniazid and rifampicin resistant Mycobacterium tuberculosis A8 ATCC 35822 assessed as reduction in colony forming unit after 28 days by serial dilution method; format: functional, organism-based; conditions: time 28.0 day
# Summary of the method: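 After the 4-week MIC incubation in Sula semisynthetic medium (pH 6.5), growth inhibition confirmed by plating on Löwenstein-Jensen solid medium and counting colony forming units.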
SMILES,MIC [1] [µM],Activity [2]
CC(=O)c1ccc(NC(=O)c2cc(Cl)ccc2O)cc1,17.3,Active
C/C(=N\OCC(=O)N[C@H](C(=O)N[C@@H](CCCCN)C(=O)N1CCC[C@H]1C(=O)N[C@@H](CCCCN)C(=O)NCC(=O)O)[C@@H](C)O)c1ccc(NC(=O)c2cc(Br)ccc2O)cc1 ({Benzoyl(5-Br-2-OH)}-[X1]TKPKG-OH),109,Active
C/C(=N\OCC(=O)NCC(=O)N[C@@H](Cc1ccccc1)C(=O)N[C@@H](CC(C)C)C(=O)NCC(=O)N[C@H](C(=O)N[C@@H](CCCCN)C(=O)N1CCC[C@H]1C(=O)N1CCC[C@H]1C(=O)N[C@@H](CCCNC(=N)N)C(=O)O)[C@@H](C)O)c1ccc(NC(=O)c2cc(Br)ccc2O)cc1,73.5,
C/C(=N\OCC(=O)N[C@H](C(=O)N[C@@H](CCCCN)C(=O)N1CCC[C@H]1C(=O)N1CCC[C@H]1C(=O)N[C@@H](CCCNC(=N)N)C(=O)O)[C@@H](C)O)c1ccc(NC(=O)c2cc(Br)ccc2O)cc1,101,
C/C(=N\OCC(=O)N[C@H](C(=O)N[C@@H](CCCCN)C(=O)N1CCC[C@H]1C(=O)N[C@@H](CCCNC(=N)N)C(=O)O)[C@@H](C)O)c1ccc(NC(=O)c2cc(Br)ccc2O)cc1 ({Benzoyl(5-Br-2-OH)}-[X1]TKPR-OH),112,Active
O=C(Nc1ccc(Cl)c(Cl)c1)c1cc(Cl)ccc1O,1.6,
O=C(Nc1ccc(C(F)(F)F)cc1)c1cc(Br)ccc1O,2.8,
C/C(=N\OCC(=O)NCC(=O)N[C@@H](Cc1ccccc1)C(=O)N[C@@H](CC(C)C)C(=O)NCC(=O)N[C@H](C(=O)N[C@@H](CCCCN)C(=O)N1CCC[C@H]1C(=O)N[C@@H](CCCCN)C(=O)NCC(N)=O)[C@@H](C)O)c1ccc(NC(=O)c2cc(Br)ccc2O)cc1 ({Benzoyl(5-Br-2-OH)}-[X1]GFLGTKPKG-NH2),77.4,Active
O=C(Nc1ccc(Cl)c(Cl)c1)c1cc(Br)ccc1O,2.8,
C/C(=N\OCC(=O)NCC(=O)N[C@@H](Cc1ccccc1)C(=O)N[C@@H](CC(C)C)C(=O)NCC(=O)N[C@H](C(=O)N[C@@H](CCCCN)C(=O)N1CCC[C@H]1C(=O)N[C@@H](CCCNC(=N)N)C(=O)O)[C@@H](C)O)c1ccc(NC(=O)c2cc(Br)ccc2O)cc1,79.1,
CC(=O)c1ccc(NC(=O)c2cc(Br)ccc2O)cc1,15,Active
C/C(=N\OCC(=O)NCC(=O)N[C@@H](Cc1ccccc1)C(=O)N[C@@H](CC(C)C)C(=O)NCC(=O)N[C@H](C(=O)N[C@@H](CCCCN)C(=O)N1CCC[C@H]1C(=O)N[C@@H](CCCCN)C(=O)NCC(=O)O)[C@@H](C)O)c1ccc(NC(=O)c2cc(Br)ccc2O)cc1 ({Benzoyl(5-Br-2-OH)}-[X1]GFLGTKPKG-OH),77.3,Active
NNC(=O)c1ccncc1 [ISONIAZID],7.3,Active
C/C(=N\OCC(=O)N[C@H](C(=O)N[C@@H](CCCCN)C(=O)N1CCC[C@H]1C(=O)N[C@@H](CCCCN)C(=O)NCC(N)=O)[C@@H](C)O)c1ccc(NC(=O)c2cc(Br)ccc2O)cc1 ({Benzoyl(5-Br-2-OH)}-[X1]TKPKG-NH2),109,Active
O=C(Nc1ccc(C(F)(F)F)cc1)c1cc(Cl)ccc1O,1.6,
O=Cc1ccc(O)c(C(=O)Nc2ccc(C(F)(F)F)cc2)c1,64.7,Active
